Legend:
Conditions in all cases: stereoisomer not certain
[1] = biological target: T1, UniProt Q8VGU3
T1 sequence (whole entry): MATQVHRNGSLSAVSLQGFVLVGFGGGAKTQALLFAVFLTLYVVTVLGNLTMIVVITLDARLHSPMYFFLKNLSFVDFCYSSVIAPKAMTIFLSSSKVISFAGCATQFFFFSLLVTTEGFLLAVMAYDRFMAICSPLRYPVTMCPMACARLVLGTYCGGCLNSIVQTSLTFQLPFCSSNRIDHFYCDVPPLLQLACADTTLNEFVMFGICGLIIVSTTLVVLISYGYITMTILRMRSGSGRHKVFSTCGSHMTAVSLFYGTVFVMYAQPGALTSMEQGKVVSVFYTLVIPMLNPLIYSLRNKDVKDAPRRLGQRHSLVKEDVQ
Summary of the method: (§1)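 Assay methods differ from source to source, frequently being transient luciferase assays in mammalian cell lines. For each receptor–molecule pair, the label responsive (active) applies when the original authors judged the measured signal statistically different from baseline, and non-responsive (inactive) applies otherwise.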

[2] = biological target: T2, UniProt Q8VGV7
T2 sequence (whole entry): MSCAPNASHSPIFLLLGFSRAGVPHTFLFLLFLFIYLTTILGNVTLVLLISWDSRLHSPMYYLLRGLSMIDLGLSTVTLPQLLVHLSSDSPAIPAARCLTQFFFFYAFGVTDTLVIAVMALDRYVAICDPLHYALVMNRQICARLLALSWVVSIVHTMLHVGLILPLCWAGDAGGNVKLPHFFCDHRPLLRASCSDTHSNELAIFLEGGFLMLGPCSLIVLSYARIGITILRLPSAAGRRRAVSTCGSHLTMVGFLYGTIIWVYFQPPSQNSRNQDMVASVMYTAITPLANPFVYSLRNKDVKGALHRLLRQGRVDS
Summary of the method: as §1

[3] = biological target: T3, UniProt Q8VGX3
T3 sequence (whole entry): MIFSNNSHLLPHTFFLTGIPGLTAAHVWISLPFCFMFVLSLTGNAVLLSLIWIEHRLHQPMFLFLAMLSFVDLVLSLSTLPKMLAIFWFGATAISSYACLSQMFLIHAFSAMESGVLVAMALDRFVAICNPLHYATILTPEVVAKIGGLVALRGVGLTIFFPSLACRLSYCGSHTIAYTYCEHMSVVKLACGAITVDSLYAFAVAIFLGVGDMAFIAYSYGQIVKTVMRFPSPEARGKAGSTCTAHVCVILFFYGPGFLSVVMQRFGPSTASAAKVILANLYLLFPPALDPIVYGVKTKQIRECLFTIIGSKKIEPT
Summary of the method: as §1

[4] = biological target: T4, UniProt Q8VGX5
T4 sequence (whole entry): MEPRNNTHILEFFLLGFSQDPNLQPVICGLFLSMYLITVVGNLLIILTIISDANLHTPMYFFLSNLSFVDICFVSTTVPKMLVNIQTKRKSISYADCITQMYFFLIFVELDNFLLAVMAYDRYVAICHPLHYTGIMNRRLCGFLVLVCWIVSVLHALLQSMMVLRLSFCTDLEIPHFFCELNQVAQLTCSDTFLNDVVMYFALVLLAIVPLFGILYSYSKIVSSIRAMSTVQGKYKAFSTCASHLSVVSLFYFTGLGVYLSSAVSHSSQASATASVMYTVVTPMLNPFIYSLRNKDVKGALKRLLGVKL
Summary of the method: as §1

[5] = biological target: T5, UniProt Q8VGW5
T5 sequence (whole entry): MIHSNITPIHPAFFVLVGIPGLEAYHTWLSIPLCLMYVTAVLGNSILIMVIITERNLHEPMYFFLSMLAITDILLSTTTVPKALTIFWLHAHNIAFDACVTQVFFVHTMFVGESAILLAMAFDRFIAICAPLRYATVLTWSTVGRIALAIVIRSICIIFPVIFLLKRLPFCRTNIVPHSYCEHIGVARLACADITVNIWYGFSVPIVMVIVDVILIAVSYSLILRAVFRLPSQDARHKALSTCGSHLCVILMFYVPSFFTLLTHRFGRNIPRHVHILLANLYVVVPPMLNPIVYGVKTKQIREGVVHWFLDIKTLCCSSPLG
Summary of the method: as §1

Measured: odorant receptor agonist call

O=C(O)C1CCC1
not listed: [5]
inactive: all other assays above

CCc1nccnc1CC
not listed: [5]
inactive: all other assays above

Cc1ccccc1OC(=O)C(C)C
not listed: [5]
inactive: all other assays above

CCCCCCCCCCOC(C)=O
not listed: [5]
inactive: all other assays above

Cc1ccc(OC(=O)C(C)C)cc1
not listed: [5]
inactive: all other assays above

CC(=O)OCc1ccc2c(c1)OCO2
not listed: [5]
inactive: all other assays above

CCCCCOC(=O)CC
not listed: [5]
inactive: all other assays above

CCCCOC(=O)CCC
inactive: [5]

CC=Cc1ccc(OC)cc1
not listed: [5]
inactive: all other assays above

CCCO
not listed: [5]
inactive: all other assays above

CC1(C)CC(=O)CC(=O)C1
not listed: [5]
inactive: all other assays above

C=CC(=C)CCC=C(C)CCC=C(C)C
not listed: [5]
inactive: all other assays above

CCCCCC(C)O (stereo unspecified)
not listed: [5]
inactive: all other assays above

CC1CCC(C(C)C)C(=O)C1 (stereo unspecified)
not listed: [5]
inactive: all other assays above

CCc1ccccc1O
not listed: [5]
inactive: all other assays above

OCCc1ccccc1
inactive: [1] | [2] | [3]
active: [4]

CCCC=O
inactive: [1] | [2] | [3]
active: [4]

C=C(C)C1CCC(C)C(O)C1 (stereo unspecified)
inactive: [1] | [2] | [3]
active: [4]

CC(=O)C=CC1=C(C)CCCC1(C)C
active: [4]
inactive: [1] | [2] | [3]

COC(OC)c1ccccc1
not listed: [5]
inactive: all other assays above

CCCCCC(C=O)=Cc1ccccc1
not listed: [5]
inactive: all other assays above

C=C(CC)CCCC(C)(C)O
not listed: [5]
inactive: all other assays above

CC=CC(=O)C1=C(C)CCCC1(C)C
active: [4]
inactive: [1] | [2] | [3]

CCCCCCC(C)O (stereo unspecified)
not listed: [5]
inactive: all other assays above

O=C(OCc1ccccc1)c1ccccc1O
not listed: [5]
inactive: all other assays above

COc1nccnc1C
not listed: [5]
inactive: all other assays above

Cc1occc1SSc1ccoc1C
not listed: [5]
inactive: all other assays above

CCC(C)c1nccnc1OC (stereo unspecified)
inactive: [1] | [2] | [3]
active: [4]

O=C(O)CCCCCBr
not listed: [5]
inactive: all other assays above

CC(C)CS
not listed: [5]
inactive: all other assays above

CC(=O)C1(C)CC2=C(CCCC2(C)C)CC1C (stereo unspecified)
inactive: [1] | [3] | [4]
active: [2]

CCCCCCC(C=O)=Cc1ccccc1
not listed: [5]
inactive: all other assays above

CCOC(=O)C(C)CC (stereo unspecified)
not listed: [5]
inactive: all other assays above

CC(C)CCN
not listed: [5]
inactive: all other assays above

c1ccc2ncccc2c1
active: [4]
inactive: [1] | [2] | [3]

O=C(O)CCCCCCCCC(=O)O
not listed: [5]
inactive: all other assays above
